# Measurements taken from ChEMBL document CHEMBL5724801, “EUbOPEN Chemogenomics Library - Multiplex” (2024).
# Several values for one entry are separate records, joined by “and”; a condition that tells them apart may be missing. Identical values can stand only once.
# Test system: U2OS
# Assay: Multiplex assay against U2OS
# Format: toxicity, cell-based
# Conditions: human
# Summary of the method: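 Four dyes were applied at seeding to live cells: Hoechst33342, BioTracker Green Microtubule Cytoskeleton Dye, MitoTracker Red and Annexin V Alexa Fluor 680. Imaging after compound addition used a CQ1 microscope at 37°C and 5% CO2. CellPathfinder machine-learning gating then sorted cells into Hoechst high-intensity objects or normal cells, normal cells into healthy, pyknosed or fragmented nuclei, and pyknosed cells into mitotic or apoptotic, with tubulin, mitochondrial-mass and membrane-permeability phenotypes given as per cents of healthy-nucleus cells.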
# [1] = 12 h, 1 µM, compound concentration 1 uM
# [2] = 12 h, 10 µM, compound concentration 10 uM
# [3] = 24 h, 1 µM, compound concentration 1 uM
# [4] = 24 h, 10 µM, compound concentration 10 uM
# [5] = 48 h, 1 µM, compound concentration 1 uM
# [6] = 48 h, 10 µM, compound concentration 10 uM
compound,measurement,setting,value
CC(C)C[C@H](NC(=O)c1cc2ccccc2s1)C(=O)N1CCN(C(=O)[C@H](CO)NS(=O)(=O)c2ccc(Cl)cc2Cl)CC1,Population Apoptotic (%),[1],71.76% and 81.82%
same,Population Fragmented Nuclei (%),[1],5.1% and 6.74%
same,Population Healthy Nuclei (%),[1],61.48% and 56.18%
same,Population Hoechst High Intensity Objects (%),[1],0%
same,Population Membrane Permeable-Phenotype (%),[1],5.39% and 4%
same,Population Mitotic Cells (%),[1],28.24% and 18.18%
same,Population Normal (%),[1],100%
same,Population Pyknosed Nuclei (%),[1],33.42% and 37.08%
same,Population Tubulin-Different-Phenotype (%),[1],4.56% and 4%
same,Population Apoptotic (%),[2],55.1% and 50.79%
same,Population Fragmented Nuclei (%),[2],2% and 2.9%
same,Population Healthy Nuclei (%),[2],65.33% and 51.45%
same,Population Hoechst High Intensity Objects (%),[2],0%
same,Population Membrane Permeable-Phenotype (%),[2],69.39% and 39.44%
same,Population Mitochondria Different-Phenotype (%),[2],30.61% and 87.32%
same,Population Mitotic Cells (%),[2],44.9% and 49.21%
same,Population Normal (%),[2],100%
same,Population Pyknosed Nuclei (%),[2],32.67% and 45.65%
same,Population Tubulin-Different-Phenotype (%),[2],98.47% and 95.77%
same,Total Cell Count,[2],300 and 138
same,Population Apoptotic (%),[3],71.76% and 90.91%
same,Population Fragmented Nuclei (%),[3],4.78% and 1.14%
same,Population Healthy Nuclei (%),[3],65.38% and 61.36%
same,Population Hoechst High Intensity Objects (%),[3],0%
same,Population Membrane Permeable-Phenotype (%),[3],4.18% and 5.56%
same,Population Normal (%),[3],100%
same,Population Pyknosed Nuclei (%),[3],29.84% and 37.5%
same,Population Tubulin-Different-Phenotype (%),[3],4.88% and 3.7%
same,Population Apoptotic (%),[4],65.59% and 62.96%
same,Population Fragmented Nuclei (%),[4],2.48% and 4.41%
same,Population Healthy Nuclei (%),[4],64.54% and 55.88%
same,Population Hoechst High Intensity Objects (%),[4],0%
same,Population Membrane Permeable-Phenotype (%),[4],34.07% and 32.89%
same,Population Mitochondria Different-Phenotype (%),[4],52.75% and 88.16%
same,Population Mitotic Cells (%),[4],34.41% and 37.04%
same,Population Normal (%),[4],100%
same,Population Pyknosed Nuclei (%),[4],32.98% and 39.71%
same,Population Tubulin-Different-Phenotype (%),[4],95.6% and 81.58%
same,Total Cell Count,[4],282 and 136
same,Population Apoptotic (%),[5],77.39% and 79.17%
same,Population Fragmented Nuclei (%),[5],3.97% and 6.03%
same,Population Healthy Nuclei (%),[5],79.75% and 73.28%
same,Population Hoechst High Intensity Objects (%),[5],0%
same,Population Membrane Permeable-Phenotype (%),[5],5.15% and 10.59%
same,Population Mitotic Cells (%),[5],22.61% and 20.83%
same,Population Normal (%),[5],100%
same,Population Pyknosed Nuclei (%),[5],16.29% and 20.69%
same,Population Tubulin-Different-Phenotype (%),[5],5.51% and 4.71%
same,Population Apoptotic (%),[6],78.7% and 70%
same,Population Fragmented Nuclei (%),[6],3.93% and 4.11%
same,Population Healthy Nuclei (%),[6],63.44% and 54.79%
same,Population Hoechst High Intensity Objects (%),[6],0%
same,Population Membrane Permeable-Phenotype (%),[6],29.05% and 32.5%
same,Population Mitochondria Different-Phenotype (%),[6],43.33% and 62.5%
same,Population Mitotic Cells (%),[6],21.3% and 30%
same,Population Normal (%),[6],100%
same,Population Pyknosed Nuclei (%),[6],32.63% and 41.1%
same,Population Tubulin-Different-Phenotype (%),[6],92.38% and 80%
same,Total Cell Count,[6],331 and 146
